We go through eight molecules from paper PMC9043816 (RSC Advances, 2021).

Several values for one entry are separate records, joined by “and”; a condition that tells them apart may be missing. Identical values can stand only once. Like-named read-outs stand apart in the source and are kept apart here.

The test system of test [1] is human breast carcinoma cell line (MCF-7). Nature of the test: MTS cytotoxicity assay, MCF-7. It is filed as cell-based. In short, it runs like this: (§1)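 Cells grown in DMEM or RPMI 1640 with 10% FBS and penicillin/streptomycin (37 °C, 5% CO2), seeded at 4000–6000 cells per mL, then after 24 h treated for 48 h with several concentrations (DMSO stock 100 mM). Medium replaced, MTS added for 3 h at 37 °C, A492 read. Inhibition % relative to untreated and blank; IC50 by curve fitting; at least three wells per concentration.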
Background: Tetrazolium assays rely on reduction of a dye to a coloured formazan, in cell work by metabolically active cells.

Test [2] deals with human tongue carcinoma cell line (SCC-15). The test is described as follows: MTS cytotoxicity assay, SCC-15. It counts as cell-based. In short, it runs like this: as §1
For test [3], the system named is human cervical carcinoma cell line (HeLa). The test is described as follows: MTS cytotoxicity assay, HeLa. It is filed as cell-based. In short, it runs like this: as §1
The test system of test [4] is human hepatoma carcinoma cell lines (HepG2). The test is described as follows: MTS cytotoxicity assay, HepG2. It is filed as cell-based. The method in brief: as §1
Another test has as its system Bcl-2. The test is described as follows: Western blotting, Bcl-2 expression in HeLa cells. It is filed as cell-based, human. To be noted: 25 nM, 50 nM and 100 nM, 48 h. In short, it runs like this: (§2)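 HeLa cells seeded at 1 × 10^5 cells per mL overnight, then given test compound (25, 50, 100 nM final) for 48 h. Lysed on ice 20 min; protein quantified by BCA. Equal protein run on SDS-PAGE and transferred to PVDF, then blocked in 5% nonfat milk. Primary antibodies (p53, Bcl-2, Bax, GAPDH loading) overnight at 4 °C; peroxidase secondary 2 h; chemiluminescent detection.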
In general terms: In western blotting, separated proteins are transferred to a membrane and probed.

The subject of test [5] is HeLa cells. The test is described as follows: Wound healing assay. It counts as cell-based, human. To be noted: serum starved. In short, it runs like this: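 HeLa cells seeded at 2.5 × 10^5 cells per mL and grown to about 90% confluence; monolayer scratched with p10 tips, washed twice in PBS. Serum-free medium with test compound (25, 50, 100 nM final) or DMSO for 48 h. Gaps photographed at 0, 24, 48 h (10× magnification); healing rate from change in wound area; three independent experiments.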

For test [6], the system named is HeLa cells. Nature of the test: 7-AAD/annexin V flow cytometry apoptosis assay. The conditions noted are these: 100 nM. It counts as cell-based, human. The method in brief: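 HeLa cells seeded at 1 × 10^5 cells per mL, grown overnight, then exposed to test compound (25, 50 or 100 nM final) for 24, 36 or 48 h. Cells were washed in cold PBS, trypsinized, and stained with annexin V-FITC plus 7-AAD for 15 min at room temperature in the dark. Analysed by flow cytometry; apoptotic % = early (annexin V+) plus late (annexin V+/7-AAD+).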
For orientation: A flow cytometer gives signals particle by particle.

Test [7] deals with human umbilical vein endothelial cells (HUVEC). Nature of the test: MTS cytotoxicity assay, HUVEC normal cells. The conditions noted are these: read-out: IC50 HUVEC, 48 h treatment. It is filed as cell-based. The method in brief:
as §1

The subject of the next test is p53. The test is described as follows: Western blotting, p53 expression in HeLa cells. It counts as cell-based, human. The conditions noted are these: 25 nM, 50 nM and 100 nM, 48 h. In short, it runs like this:
as §2

Another test has as its system Bax. Nature of the test: Western blotting, Bax expression in HeLa cells. It counts as cell-based, human. The conditions noted are these: 25 nM, 50 nM and 100 nM, 48 h. In short, it runs like this: as §2
Test [8] deals with Bel-7402, MCF-7 and MIA-PaCa cells. To be noted: 250 mg kg^−1, i.p.; cited from earlier work.
The subject of test [9] is 94 different cancer cell lines. To be noted: read-out: IC50 values against 94 different cancer cell lines; in vitro; cited from earlier work.
The next test deals with BT20 cells. To be noted: 200 mg kg^−1, i.p.; cited from earlier work.
The test system of test [10] is normal cells, such as HFL, PrEC, HMEC and HUVEC. The conditions noted are these: unless its concentration exceeded 5–10 μM; cited from earlier work.
Setting [11] is: Homo sapiens, MCF7, 48 h, read-out: IC50 MCF-7, MTS, 48 h treatment.
Where [12] appears, read: Homo sapiens, SCC-15, 48 h, read-out: IC50 SCC-15, MTS, 48 h treatment.
The mark [13] stands for this setting: Homo sapiens, HeLa, 48 h, read-out: IC50 HeLa, MTS, 48 h treatment.
Where [14] appears, read: Homo sapiens, HepG2, 48 h, read-out: IC50 HepG2, MTS, 48 h treatment.

As to `COc1ccc(CS(=O)(=O)c2ccc3cc(Br)ccc3c2)cc1N` [12d, 5-(((6-Bromonaphthalen-2-yl)sulfonyl)methyl)-2-methoxyaniline], the IC50 (commonly the midpoint of a concentration-inhibition curve) came out at 95 ± 8 nM in test [1] (setting [11]), 78 ± 2 nM in test [2] (setting [12]), 64 ± 5 nM in [3] (setting [13]) and 402 ± 35 nM in [4] (setting [14]).
The corresponding values for `COc1ccc(C[S+]([O-])c2ccc3ccccc3c2)cc1N` (stereo not shown) [12a, 2-Methoxy-5-((naphthalen-2-ylsulfinyl)methyl)aniline] are 681 ± 48 nM, 148 ± 27 nM, 173 ± 31 nM and 434 ± 38 nM.
For `COc1ccc(CS(=O)(=O)c2ccc3ccccc3c2)cc1NCC(=O)O` [15b, (2-Methoxy-5-((naphthalen-2-ylsulfonyl)methyl)phenyl)glycine], the 50% inhibitory concentration (IC50) in test [1] (read-out: IC50 MCF-7, MTS, 48 h treatment) amounted to 29 ± 1 nM; in test [2] (read-out: IC50 SCC-15, MTS, 48 h treatment), 15 ± 2 nM; in [7], 1060 ± 48 nM; in test [3] (read-out: IC50 HeLa, MTS, 48 h treatment), 64 ± 5 nM; in test [4] (read-out: IC50 HepG2, MTS, 48 h treatment) it was 390 ± 13 nM. Also, the “expression of antiapoptotic protein Bcl-2” value with Bcl-2 is reported as “down-regulation”. Moreover, the Wound healing rate in the test on HeLa cells [5] (25 nM, 24 h, control 46.4) was 20.0% and 20.0 ± 3.5 %; with HeLa cells [5] (25 nM, 48 h, control 70.8), 32.0% and 32.0 ± 6.1 %; in the test on HeLa cells [5] (50 nM, 24 h, control 46.4), 13.2 ± 2.2 %; with HeLa cells [5] (50 nM, 48 h, control 70.8) it was 15.5 ± 3.4 %; in the test on HeLa cells [5] (100 nM, 24 h, control 46.4), 3.9% and 3.9 ± 3.0 %; in the test with HeLa cells [5] (100 nM, 48 h, control 70.8), 4.4% and 4.4 ± 2.7 %. Also, the entries for the “apoptotic values (early and late apoptotic states)” value with HeLa cells [6] (24 h), in the test on HeLa cells [6] (36 h) and in the test on HeLa cells [6] (48 h) were 9.2%, 30.2% and 53.2%, respectively. Moreover, the “levels of the proapoptotic protein p53” value in the test on p53 is “increased significantly”. The “expression of proapoptotic protein Bax” value in the test on Bax was “up-regulation”.
For `COc1ccc(C[S+]([O-])c2ccc3cc(Br)ccc3c2)cc1N` (stereo not shown) [12c, 5-(((6-Bromonaphthalen-2-yl)sulfinyl)methyl)-2-methoxyaniline], the IC50 came to 858 ± 88 nM in test [1] (setting [11]), 264 ± 27 nM in test [2] (setting [12]), 92 ± 9 nM in test [3] (setting [13]) and 1310 ± 91 nM in [4] (setting [14]).
As to `COc1ccc(C[S+]([O-])c2ccc3ccccc3c2)cc1NCC(=O)O` (stereo not shown) [15a, (2-Methoxy-5-((naphthalen-2-ylsulfinyl)methyl)phenyl)glycine], the IC50 in test [1] (setting [11]) was 2030 ± 73 nM; in [2] (setting [12]), 722 ± 29 nM; in test [3] (setting [13]), 230 ± 4 nM; in [4] (setting [14]) it was 5080 ± 318 nM.
Regarding `COc1ccc(CSc2ccc3ccccc3c2)cc1N` [12e, 2-Methoxy-5-((naphthalen-2-ylthio)methyl)aniline], the half-maximal inhibitory concentration (IC50) in [1] (setting [11]) was 17500 ± 2320 nM; in test [2] (setting [12]), 2210 ± 314 nM; in [3] (setting [13]), 4060 ± 316 nM; in test [4] (setting [14]), 42600 ± 3810 nM.
In the same order, the values of `COc1ccc(CS(=O)(=O)c2ccc3ccccc3c2)cc1N` [12b, 2-Methoxy-5-((naphthalen-2-ylsulfonyl)methyl)aniline] are 110 ± 14 nM, 28 ± 6 nM, 30 ± 5 nM and 43 ± 7 nM.
As for `COc1cc(OC)c(/C=C/S(=O)(=O)Cc2ccc(OC)c(NCC(=O)O)c2)c(OC)c1` [Rigosertib, reference compound], the IC50 in test [1] (setting [11]) was 22 ± 3 nM; in test [9] it was 50 to 250 nM; in test [2] (setting [12]), 35 ± 3 nM; in [3] (setting [13]), 65 ± 5 nM; in test [4] (setting [14]), 108 ± 17 nM. In addition, the “tumor growth in mouse xenograft models” value in [8] is “significantly suppress tumor growth”. Further, the “tumor growth in mouse xenograft model” value in the test on BT20 cells is “remarkably inhibit tumor growth”. The “anti-proliferative effect on normal cells” value in test [10] is recorded as “little or no anti-proliferative effect”.
